Results: ChEMBL document CHEMBL5344432, “Identification of a Dual Autophagy and REV-ERB Inhibitor with in Vivo Anticancer Efficacy” (J Med Chem, 2024)
Values after ≈ are worked out from the molar mass of the structure shown.

What was measured:
[1] = test system: BT-474; assay: Cytotoxicity against human BT-474 cells; assay type: functional
Summary of the method: (§1)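 BT-474 breast cancer cells and nontumorigenic HMECs treated 48 h with concentrations up to 30 μM. CC50 derived from concentration–response viability plots. Values >30 μM assigned when viability fell by less than 50% of vehicle at 30 μM. Mean ± SEM, n ≥ 3.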

[2] = (§2) Cytotoxicity against HMECs; assay type: toxicity, cell-based, HMEC; conditions: human, HMEC cells; summary of the method: as §1
[3] = Aqueous kinetic solubility of the compound in PBS at pH 7.4 at 250 uM incubated for 24 hrs by UPLC/MS analysis; assay type: physicochemical; conditions: read-out: Kinetic_solubility
Summary of the method: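 Kinetic solubility measured in phosphate-buffered saline, pH 7.4. Mean of at least two independent experiments, each run in two technical replicates.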

[4] = Metabolic stability in mouse liver microsomes assessed as half life preincubated for 15 mins followed by NADPH addition and measured after 1 to 2 hrs by LC-MS/MS analysis; assay type: ADME, Microsome; conditions: time 75-135 min; for half-life: liver microsomes; for t1/2: microsomes
Summary of the method: (§3)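 Microsomal stability assessed in mouse, human, rat or dog liver microsomes with NADPH cofactor. Half-life and percent parent remaining at 60 and 120 min reported. Mean of at least two independent experiments, each in two technical replicates.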

[5] = Metabolic stability in mouse liver microsomes assessed as parent compound remaining preincubated for 15 mins followed by NADPH addition and measured after 1 hr by LC-MS/MS analysis; assay type: ADME, Microsome; conditions: time 75 min, read-out: Stability; summary of the method: as §3
[6] = Metabolic stability in mouse liver microsomes assessed as parent compound remaining preincubated for 15 mins followed by NADPH addition and measured after 2 hrs by LC-MS/MS analysis; assay type: ADME, Microsome; conditions: time 135 min, read-out: Stability; summary of the method: as §3
[7] = Metabolic stability in human liver microsomes assessed as half life preincubated for 15 mins followed by NADPH addition and measured after 1 to 2 hrs by LC-MS/MS analysis; assay type: ADME, Microsome; conditions: time 75-135 min; for half-life: liver microsomes; summary of the method: as §3
[8] = Metabolic stability in human liver microsomes assessed as parent compound remaining preincubated for 15 mins followed by NADPH addition and measured after 1 hr by LC-MS/MS analysis; assay type: ADME, Microsome; conditions: time 75 min, read-out: Stability; summary of the method: as §3
[9] = Metabolic stability in human liver microsomes assessed as parent compound remaining preincubated for 15 mins followed by NADPH addition and measured after 2 hrs by LC-MS/MS analysis; assay type: ADME, Microsome; conditions: time 135 min, read-out: Stability; summary of the method: as §3
[10] = Metabolic stability in mouse liver microsomes assessed as half life preincubated for 15 mins followed by UDPGA addition and measured after 2 hrs by LC-MS/MS analysis; assay type: ADME, Microsome; conditions: time 135 min
Summary of the method: (§4)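 Mouse and human liver microsomes incubated with UDPGA cofactor. Half-life and percent parent remaining at 120 min reported. Mean of at least two independent experiments, each in two technical replicates.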

[11] = Metabolic stability in human liver microsomes assessed as parent compound remaining preincubated for 15 mins followed by UDPGA addition and measured after 2 hrs by LC-MS/MS analysis; assay type: ADME, Microsome; conditions: time 135 min, read-out: Stability; summary of the method: as §4
[12] = Metabolic stability in mouse liver microsomes assessed as half-life preincubated for 15 mins followed by UDPGA addition and measured after 2 hrs by LC-MS/MS analysis
[13] = Metabolic stability in human liver microsomes assessed as percent compound remaining preincubated for 15 mins followed by UDPGA addition and measured after 2 hrs by LC-MS/MS analysis
[14] = Metabolic stability in rat liver microsomes assessed as half life preincubated for 15 mins followed by NADPH addition and measured after 1 to 2 hrs by LC-MS/MS analysis; assay type: ADME, Microsome; conditions: liver microsomes, time 75-135 min; summary of the method: as §3
[15] = Metabolic stability in dog liver microsomes assessed as half life preincubated for 15 mins followed by NADPH addition and measured after 1 to 2 hrs by LC-MS/MS analysis; assay type: ADME, Canis lupus familiaris, Microsome; conditions: microsomes, time 75-135 min; summary of the method: as §3
[16] = Metabolic stability in rat liver microsomes assessed as parent compound remaining preincubated for 15 mins followed by NADPH addition and measured after 1 to 2 hrs by LC-MS/MS analysis; assay type: ADME, Microsome; conditions: time 75-135 min; summary of the method: as §3
[17] = test system: HMEC; assay: as §2; assay type: toxicity, cell-based; conditions: human, hmec; summary of the method: as §1

| Compound | CC50 [1] [µM] | CC50 [2] [µM] | solubility kinetic at 24 h, 250 µM [3] [µM] | half-life [4] [h] | remaining at 1 h [5] [%] | remaining at 2 h [6] [%] | half-life [7] [h] | remaining at 1 h [8] [%] | remaining at 2 h [9] [%] | half-life [10] [h] | remaining at 2 h [11] [%] | t1/2 at 2 h [12] [h] | percent compound remaining at 2 h [13] [%] | t1/2 [4] [h] | half-life [14] [h] | t1/2 [15] [h] | Stability [16] [%] | CC50 [17] [µM] | t1/2 ([7]; microsomes) [h] |
| --- | --- | --- | --- | --- | --- | --- | --- | --- | --- | --- | --- | --- | --- | --- | --- | --- | --- | --- | --- |
| Fc1ccc(C2(NCc3cccc(CC4CCNCC4)c3)CCCC2)cc1 | 2.74 | > 30 | 248 (≈ 90.9 µg/mL) | > 2 | 85 | 71 | > 2 | 80 | 62 | > 2 | 95 | > 2 | 95 | – | – | – | – | – | – |
| CN1CCC(Cc2ccc(F)c(CNC3(c4ccc(F)cc4)CCCC3)c2)CC1 | 5.45 | > 30 | 246 (≈ 98 µg/mL) | – | 68 | 46 | > 2 | 75 | 53 | > 2 | 95 | > 2 | 95 | 1.78 | – | – | – | – | – |
| CN1CCC(Cc2cccc(CNC3(c4ccc(F)cc4)CCCC3)c2)CC1(C)C (racemic) | 6.46 | > 30 | 239 (≈ 97.7 µg/mL) | > 1 | 58 | – | – | – | – | – | – | – | – | – | – | – | – | – | – |
| COc1cc(C2(NCc3cccc(CC4CCN(C)CC4)c3)CCCC2)ccc1F | 3.65 | > 30 | 219 (≈ 89.9 µg/mL) | – | 62 | 40 | > 2 | 80 | 55 | > 2 | > 95 | > 2 | – | 1.52 | – | – | – | – | – |
| CN1CCC(Cc2cc(CNC3(c4ccc(F)c(F)c4)CCCC3)ccc2F)CC1 | 3.52 | > 30 | 231 (≈ 96.2 µg/mL) | – | 48 | 21 | > 2 | 77 | 56 | – | – | – | – | 0.967 | – | – | – | – | – |
| CN1CCC(Cc2cccc(CNC3(c4ccc(F)cc4O)CCCC3)c2)CC1 | > 30 | > 30 | 27 (≈ 10.7 µg/mL) | – | 34 | 13 | – | – | – | > 2 | > 95 | > 2 | – | 0.7 | – | – | – | – | – |
| CN1CC2(CC(Cc3cccc(CNC4(c5ccc(F)cc5)CCCC4)c3)C2)C1 | 4.83 | > 30 | 232 (≈ 91.1 µg/mL) | – | 70 | 49 | > 2 | 82 | 66 | > 2 | 95 | > 2 | – | 1.92 | > 1 | 0.883 | 64 | – | – |
| CN1CCC(Cc2cc(CNC3(c4ccc(F)cc4)CCCC3)c(F)cc2F)CC1 | 3.11 | – | 228 (≈ 95 µg/mL) | – | 58 | 34 | > 2 | 76 | 52 | > 2 | 95 | > 2 | 95 | 1.33 | – | – | – | 20.4 | – |
| CN1CCC(Cc2cc(CNC3(c4ccc(F)cc4)CCCC3)ccc2Cl)CC1 | 2.34 | – | 216 (≈ 89.6 µg/mL) | – | 51 | 29 | – | – | – | – | – | – | – | 0.933 | – | – | – | 15.4 | – |
| CN1CCC(Cc2cccc(CNC3(c4ccc(F)cc4Cl)CCCC3)c2)CC1 | 4.25 | – | 220 (≈ 91.3 µg/mL) | – | – | – | – | – | – | – | – | – | – | 0.183 | – | – | – | 21 | – |
| CN1CCC(Cc2cccc(CNC3(c4ccc(F)c(O)c4)CCCC3)c2)CC1 | 11.7 | > 30 | > 250 | > 2 | 80 | 63 | > 2 | 84 | 71 | > 2 | > 95 | > 2 | 95 | – | – | – | – | – | – |
| COc1cc(F)ccc1C1(NCc2ccc(F)c(CC3CCN(C)CC3)c2)CCCC1 | 6.88 | > 30 | > 250 | – | 55 | 31 | > 2 | 75 | 58 | > 2 | 95 | > 2 | – | 1.15 | – | – | – | – | – |
| CN1CCC(Cc2ccc(O)c(CNC3(c4ccc(F)cc4)CCCC3)c2)CC1 | 7.03 | > 30 | 246 (≈ 97.6 µg/mL) | – | – | – | > 2 | 74 | 54 | > 2 | 95 | > 2 | 95 | 1.37 | – | – | – | – | – |
| CN1CCC(Cc2cc(CNC3(c4ccc(F)cc4)CCCC3)ccc2O)CC1 | 5.1 | > 30 | > 250 | – | 61 | 43 | > 2 | 83 | 63 | > 2 | 95 | > 2 | 95 | 1.45 | – | – | – | – | – |
| CN1CCC(Cc2cccc(CNC3(c4ccc(F)c(Cl)c4)CCCC3)c2)CC1 | 3.61 | – | 249 (≈ 103 µg/mL) | > 1 | 53 | – | – | – | – | – | – | – | – | – | – | – | – | 21.9 | – |
| CN1CCC(Cc2cccc(CNC3(c4ccc(F)cc4F)CCCC3)c2)CC1 | 7.83 | > 30 | 209 (≈ 83.3 µg/mL) | < 0.5 | 19 | 5 | – | – | – | – | – | – | – | – | – | – | – | – | – |
| CN1CCC(Cc2cccc(CNC3(c4ccc(F)c(F)c4)CCCC3)c2)CC1 | 5.1 | > 30 | 245 (≈ 97.6 µg/mL) | – | 56 | 31 | > 2 | 75 | 53 | > 2 | > 95 | > 2 | – | 1.17 | – | – | – | – | – |
| CN1CC(Cc2cccc(CNC3(c4ccc(F)cc4)CCCC3)c2)C1 | 13.4 | > 30 | > 250 | > 1 | 63 | – | – | – | – | – | – | – | – | – | – | – | – | – | – |
| COc1cc(F)ccc1C1(NCc2cccc(CC3CCN(C)CC3)c2)CCCC1 | 6.99 | > 30 | 247 (≈ 101 µg/mL) | – | 64 | 42 | – | 70 | 50 | > 2 | > 95 | > 2 | – | 1.63 | – | – | – | – | 1.53 |
| CN1CCC(Cc2cc(CNC3(c4ccc(F)cc4)CCCC3)ccc2F)CC1 | 5.89 | > 30 | > 250 | – | 60 | 39 | > 2 | 84 | 71 | > 2 | 95 | > 2 | 95 | 1.52 | – | – | – | – | – |
| CN1CCC(Cc2cccc(CNC3(c4ccc(F)cc4)CCCC3)c2)C(F)(F)C1 (racemic) | 21.9 | > 30 | 41 (≈ 17.1 µg/mL) | < 0.0833 | – | – | – | – | – | – | – | – | – | – | – | – | – | – | – |
| CN1CC2(CC(Cc3cccc(CNC4(c5ccc(F)c(F)c5)CCCC4)c3)C2)C1 | 2.99 | – | 226 (≈ 92.8 µg/mL) | – | 56 | 32 | > 2 | 84 | 65 | – | – | – | – | 1.25 | – | – | – | 14.8 | – |
